# Most compounds without a hit are left out; they make up all but 4.1% or so of the library.
# NF-kB expr up: activators of NF-kB expression in neurons, primary screen, cell-based, HTS; 190,000 compounds, 1.6% hits; fold change at 12.5 µM; human neuronal cells, NF-kB reporter expression; hits give high values; AID 1239, 2008; in the data active = fold change above about 3.3
# APP 5'UTR act: activators of APP 5'UTR luciferase reporter, primary screen, SH-SY5Y cells | SH-SY5Y APP 5'UTR luciferase reporter, luminescence; zero percent = DMSO vehicle wells | activation, % at 2 µM | 190,000 compounds, 1% hits;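 active = activation above a set limit, based on mean plus 3 SD of controls, cut at about 140% in these data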
# FLuc inh counter: firefly luciferase enzyme inhibitors, primary screen, artefact control for luciferase-based inhibitor screens, biochemical, luminescence, ATPLite; 200,000 compounds, 1.5% hits; Luciferin 4-monooxygenase (Photinus pyralis), P08659; 10 min; inhibition, % at 10 µM;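 active = inhibition above about 50% when tested at 10 µM, limit read from the data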
# Target sequence (P08659 whole entry, looked up): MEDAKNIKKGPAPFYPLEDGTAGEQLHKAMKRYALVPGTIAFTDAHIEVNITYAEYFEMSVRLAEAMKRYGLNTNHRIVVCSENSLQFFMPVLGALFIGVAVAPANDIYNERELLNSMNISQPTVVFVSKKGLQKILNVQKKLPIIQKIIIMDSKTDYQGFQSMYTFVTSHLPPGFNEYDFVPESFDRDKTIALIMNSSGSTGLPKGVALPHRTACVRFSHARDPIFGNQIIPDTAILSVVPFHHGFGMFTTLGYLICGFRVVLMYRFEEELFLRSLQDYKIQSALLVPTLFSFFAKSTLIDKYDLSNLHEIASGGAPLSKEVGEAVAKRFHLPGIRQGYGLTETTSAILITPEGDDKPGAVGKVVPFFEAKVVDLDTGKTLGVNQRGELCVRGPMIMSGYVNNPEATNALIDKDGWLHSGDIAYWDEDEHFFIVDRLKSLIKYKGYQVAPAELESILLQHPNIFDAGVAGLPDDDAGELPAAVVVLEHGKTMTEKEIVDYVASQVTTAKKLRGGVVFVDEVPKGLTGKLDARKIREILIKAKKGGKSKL
# STAT1 act: STAT1 signaling activators, primary screen, cell-based, HTS, luciferase reporter; NIH 3T3 STAT1-luciferase reporter, IFN-gamma, luminescence; 100% = IFN-gamma alone, no compound; activation (% of control), % at 5.5 µM; 200,000 compounds, 2.6% hits;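 active = activation above the screen-wide mean activation plus 3 SD, cut at about 130% in these data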;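 note: raw ratio to IFN-gamma control signal so 100% means no change and 0% no light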
# FLuc act counter: FLuc activators, initial screening, artefact control for FLuc-dependent activation tests, biochemical, ATPlite luminescence; Luciferin 4-monooxygenase (Photinus pyralis), P08659; ATPlite luciferase biochemical, 10 min; 0 = ATP-free wells, 1 = DMSO control; activation factor at 10 µM; 200,000 tested, under 10 active; AID 1027, 2008;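 active = luciferase activation factor, scaled between plate controls, of at least 2 with compound at 10 µM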
#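 System: luciferase plus luciferin reagent, cell-free; medium: PBS as buffer for the ATP substrate; dosing: test compounds dosed from 2 mM stocks in 100% DMSO; timing: 10 min post-reagent at room temperature; measured by: luminescence measurement of luciferase light output; evaluation: luciferase activation, seen as luminescence increase over controls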
# * hit, by the source's call; x = no result shown.
SMILES,NF-kB expr up,APP 5'UTR act,FLuc inh counter,STAT1 act,FLuc act counter
Cc1cc(C=C2C(=O)c3ccccc3C2=O)c(C)n1-c1ccc(Cl)cc1,1.2,6,19,100,0.8
COc1cc(/C=C(\C#N)c2nc3ccccc3[nH]2)cc(OC)c1O,0.74,21,10,124,0.9
Cc1cc(C(=O)Nc2cnc3ccccc3c2)ccc1[N+](=O)[O-],2.2,204*,-1,137*,1
Cc1ccc(-c2nnc(-c3ccc(Br)cc3)o2)o1,3.8*,17,25,118,0.8
CN(Cc1cccs1)C(=O)CCc1c[nH]c2ccccc12,1.1,8,0,102,1
O=C(Nc1ccccc1)Nc1cccc2nsnc12,4.3*,121,28,140*,0.7
c1ccc(-c2noc(-c3ccc4ccccc4c3)n2)nc1,0.2,-49,96*,18,0
CCOC(=O)c1c(C)[nH]c(N=Nc2cccc(C)c2)c1C,3.4*,158*,13,138*,0.9
CC1CC1c1ccc(/C=C(\C#N)C(=O)Nc2ccc(Cl)cc2)o1 (stereo not drawn),1.1,116,5,141*,0.9
CC(=O)Nc1ccc2c(c1)C(=O)N(c1ccc(C)cc1)C2=O,1.3,18,2,120,1
COC(=O)c1cc(Br)c(=O)n(CC(C)C)c1,1.3,14,-3,96,1
NNC(=O)CSc1cccc2cccnc12,1,40,-1,101,1
CC[n+]1c(/C=C/N(C)c2ccccc2)oc2ccc(Cl)cc21,0.46,10,-1,84,1
N/C(=N\OC(=O)CC1CCCCC1)c1cccnc1,1.6,9,65*,113,0.4
O=C(NC(=S)Nc1ccccc1)c1ccc(Br)o1,1.9,72,12,138*,0.9
COc1ccc(-c2nc3ccccc3s2)cc1,3.2,169*,92*,33,0.1
O=c1[nH][nH]cc1C=Nc1cc(Cl)ccc1O,4.2*,-21,1,83,1
O=C(N/N=C1/C(=O)c2cccc3cccc1c23)c1ccc(Cl)cc1,0.83,-9,13,102,0.9
Cc1cc(OCC(=O)N2CCCCCC2)ccc1[N+](=O)[O-],1.8,57,-8,138*,1.1
Cc1ccc(/C=N/N2CCN(c3ccccn3)CC2)cc1,2.2,-2,4,142*,1
O=C(O)c1cccc(NC(=O)c2ccc3c(c2)C(=O)N(CC2CCCO2)C3=O)c1 (stereo not drawn),1,16,51*,66,0.5
c1ccc2oc(SCc3cn4ccsc4n3)nc2c1,3,127,18,138*,0.8
N#CCCN(Cc1cccnc1)S(=O)(=O)c1ccc(S(=O)(=O)NC2CCCCC2)cc1,1.4,14,3,97,1
CSc1nsc(N/N=C/c2ccc3c(c2)OCO3)c1C#N,3.9*,168*,35,150*,0.6
Cc1ccc(Cn2cccc(-c3nc4ccccc4s3)c2=O)cc1,2.6,31,5,140*,1
SMILES,NF-kB expr up,APP 5'UTR act,FLuc inh counter,STAT1 act,FLuc act counter
CCS(=O)(=O)Nc1ccc(C2=NN(C(=S)Nc3ccccc3)C(c3ccco3)C2)cc1 (stereo not drawn),1.6,9,-4,118,1
CCOc1ccccc1NC(=O)CSc1ccc2nnc(-c3cccnc3)n2n1,1,-6,-3,93,1
Cc1ccc(-n2nnnc2SCC(=O)NC2CCCc3ccccc32)cc1 (stereo not drawn),0.84,10,-2,99,1
Cc1ccc(CN2CCN(/N=C/c3cc([N+](=O)[O-])ccc3Cl)CC2)cc1,1.1,21,-6,104,1.1
COc1ccc(CNC(=O)C(c2ccco2)N(Cc2cccs2)C(=O)Cc2cccs2)cc1 (stereo not drawn),0.32,10,-6,95,1.1
CN(C)CCNC(=O)c1cc2c(=O)n(C)c3ccccc3c2n1C,1.6,-2,-2,108,1
O=C(Nc1nc(-c2ccccc2)cs1)c1cccnc1,1.4,0,0,103,1
Cc1nc2ccc(-c3nc4cc(N)ccc4o3)cc2[nH]1,1.7,-22,78*,116,0.2
Cc1ccc(C(=O)Cn2nnc3ccccc32)cc1C,4.1*,119,14,143*,0.9

# Assay outcomes as filed in PubChem BioAssay.
